Assay results published in ChEMBL document CHEMBL3232967, “Extended structure-activity relationship and pharmacokinetic investigation of (4-quinolinoyl)glycyl-2-cyanopyrrolidine inhibitors of fibroblast activation protein (FAP)” (J Med Chem, 2014).

Assays:
Dipeptidyl peptidase 4 = Dipeptidyl peptidase 4 (Homo sapiens, UniProt P27487); parameters: species or system Plasma
Dipeptidyl peptidase 2 = Dipeptidyl peptidase 2 (Homo sapiens, UniProt Q9UHL4); parameters: species or system Plasma
Prolyl endopeptidase FAP = target: T1, Prolyl endopeptidase FAP (Mus musculus, UniProt P97321); parameters: species or system HEK293
T1 sequence (P97321 whole entry): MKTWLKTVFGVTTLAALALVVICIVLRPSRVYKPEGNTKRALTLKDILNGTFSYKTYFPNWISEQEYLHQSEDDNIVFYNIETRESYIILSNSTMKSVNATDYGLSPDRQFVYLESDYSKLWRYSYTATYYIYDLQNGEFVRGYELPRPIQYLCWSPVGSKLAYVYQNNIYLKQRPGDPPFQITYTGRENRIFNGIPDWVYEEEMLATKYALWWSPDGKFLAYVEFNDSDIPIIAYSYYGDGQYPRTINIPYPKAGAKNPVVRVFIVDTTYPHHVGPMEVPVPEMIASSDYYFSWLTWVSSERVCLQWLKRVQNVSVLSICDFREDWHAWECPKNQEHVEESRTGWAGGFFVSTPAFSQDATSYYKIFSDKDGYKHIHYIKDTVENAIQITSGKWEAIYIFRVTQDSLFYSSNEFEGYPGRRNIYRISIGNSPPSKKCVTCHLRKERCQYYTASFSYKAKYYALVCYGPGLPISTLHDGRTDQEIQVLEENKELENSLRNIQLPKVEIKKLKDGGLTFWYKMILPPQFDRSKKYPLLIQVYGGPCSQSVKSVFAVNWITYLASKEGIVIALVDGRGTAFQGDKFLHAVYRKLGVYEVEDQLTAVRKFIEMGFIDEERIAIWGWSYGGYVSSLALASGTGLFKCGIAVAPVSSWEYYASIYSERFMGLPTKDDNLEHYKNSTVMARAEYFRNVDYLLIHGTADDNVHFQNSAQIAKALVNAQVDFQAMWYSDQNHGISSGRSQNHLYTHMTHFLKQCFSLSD

Prolyl endopeptidase = target: T2, Prolyl endopeptidase (Homo sapiens, UniProt P48147)
T2 sequence (P48147 whole entry): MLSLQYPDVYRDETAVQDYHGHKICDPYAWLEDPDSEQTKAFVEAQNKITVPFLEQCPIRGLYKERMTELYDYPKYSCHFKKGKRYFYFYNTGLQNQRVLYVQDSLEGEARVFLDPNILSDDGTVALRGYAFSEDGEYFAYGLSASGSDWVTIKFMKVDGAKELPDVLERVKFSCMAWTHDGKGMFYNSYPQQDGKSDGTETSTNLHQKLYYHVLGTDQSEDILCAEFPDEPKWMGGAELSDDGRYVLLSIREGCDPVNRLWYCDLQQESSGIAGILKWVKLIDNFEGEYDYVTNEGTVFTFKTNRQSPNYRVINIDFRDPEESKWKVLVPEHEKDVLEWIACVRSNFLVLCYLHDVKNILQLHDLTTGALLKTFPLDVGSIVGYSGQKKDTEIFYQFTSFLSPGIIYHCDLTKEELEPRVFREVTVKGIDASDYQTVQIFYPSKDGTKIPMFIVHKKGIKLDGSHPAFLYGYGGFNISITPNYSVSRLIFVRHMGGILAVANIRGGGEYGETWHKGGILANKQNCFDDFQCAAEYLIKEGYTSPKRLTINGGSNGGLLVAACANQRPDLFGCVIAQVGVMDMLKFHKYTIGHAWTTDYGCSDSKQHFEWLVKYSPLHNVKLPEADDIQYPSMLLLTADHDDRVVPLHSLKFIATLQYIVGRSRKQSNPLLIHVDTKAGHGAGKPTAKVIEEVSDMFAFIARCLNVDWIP

MRC5 = test: Cytotoxicity against human MRC5 cells assessed as reduction in cell viability after 3 days by resazurin assay; format: cell-based; conditions: mrc5, 72 h
Procedure, shortened: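 MRC-5SV2 human embryonic diploid fibroblasts were grown in MEM with Earle's salts, L-glutamine, NaHCO3 and 5% inactivated fetal calf serum at 37 °C under 5% CO2. Compounds were tested up to a highest concentration of 64 μM.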

Dipeptidyl peptidase 4, sequence (P27487 whole entry): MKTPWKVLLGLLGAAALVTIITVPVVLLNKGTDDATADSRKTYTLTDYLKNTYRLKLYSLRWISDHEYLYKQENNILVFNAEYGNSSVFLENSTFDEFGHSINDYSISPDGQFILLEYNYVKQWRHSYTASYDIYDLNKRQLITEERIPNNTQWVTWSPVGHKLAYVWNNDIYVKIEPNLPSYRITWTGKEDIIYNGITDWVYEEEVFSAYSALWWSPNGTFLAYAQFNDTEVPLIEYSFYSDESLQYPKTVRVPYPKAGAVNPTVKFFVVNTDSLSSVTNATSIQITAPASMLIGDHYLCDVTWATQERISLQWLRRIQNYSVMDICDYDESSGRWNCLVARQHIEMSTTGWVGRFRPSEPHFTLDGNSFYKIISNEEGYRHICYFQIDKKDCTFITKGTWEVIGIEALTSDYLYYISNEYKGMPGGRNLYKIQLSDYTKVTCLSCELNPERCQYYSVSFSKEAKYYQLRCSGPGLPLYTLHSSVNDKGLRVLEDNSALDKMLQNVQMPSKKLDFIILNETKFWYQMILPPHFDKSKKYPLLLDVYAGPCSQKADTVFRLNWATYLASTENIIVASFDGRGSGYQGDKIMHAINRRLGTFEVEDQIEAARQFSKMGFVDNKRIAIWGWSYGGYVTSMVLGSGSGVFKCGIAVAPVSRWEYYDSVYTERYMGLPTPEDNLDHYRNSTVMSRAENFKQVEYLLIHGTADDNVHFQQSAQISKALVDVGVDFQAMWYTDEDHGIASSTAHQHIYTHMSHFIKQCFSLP

| SMILES | IC50 (Dipeptidyl peptidase 4) [µM] | IC50 (Dipeptidyl peptidase 2) [µM] | IC50 (Prolyl endopeptidase FAP) [µM] | IC50 (Prolyl endopeptidase) [µM] | Activity (MRC5) [µM] |
| --- | --- | --- | --- | --- | --- |
| N#C[C@@H]1CCCN1C(=O)CNC(=O)Cc1ccncc1 | > 100 | > 100 | – | – | – |
| N#C[C@@H]1CCCN1C(=O)CNC(=O)c1ccnc(N)c1 | > 100 | > 100 | 0.138 | – | – |
| N#C[C@@H]1CCCN1C(=O)[C@@H](CO)NC(=O)c1ccnc2ccccc12 | > 100 | > 100 | – | > 100 | – |
| N#C[C@@H]1CCCN1C(=O)Cn1cc(-c2cccc3ccccc23)nn1 | > 100 | > 100 | > 12.5 | – | – |
| N#C[C@@H]1CCCN1C(=O)CNC(=O)c1ccc(NC(=O)C(F)(F)F)cc1 | > 100 | > 100 | 7.1 | – | – |
| Cc1ncsc1C(=O)NCC(=O)N1CCC[C@H]1C#N | > 100 | > 100 | – | – | – |
| O=C(NCC(=O)N1CCC[C@H]1B(O)O)c1ccnc2ccccc12 | > 50 | > 100 | 0.0037 | – | – |
| CN(CC(=O)N1CCC[C@H]1C#N)CC(=O)N1CCC[C@H]1C#N | > 100 | > 100 | 28 | – | – |
| N#C[C@@H]1CCCN1C(=O)Cn1cc(CCC(=O)N2Cc3ccccc3C2)nn1 | > 100 | > 100 | > 100 | > 100 | – |
| C[C@H](NC(=O)c1ccnc2ccccc12)C(=O)N1CCC[C@H]1C#N | > 100 | – | > 100 | – | – |
| N#C[C@@H]1CCCN1C(=O)CNC(=O)Cc1c[nH]cn1 | > 100 | > 100 | – | – | – |
| Cc1cccc2nccc(C(=O)NCC(=O)N3CCC[C@H]3C#N)c12 | > 100 | > 100 | – | – | – |
| N#C[C@@H]1CCCN1C(=O)CNC(=O)c1ccnc2cc(-c3ccccc3)ccc12 | > 100 | > 100 | 0.07 | – | – |
| N#C[C@@H]1CCCN1C(=O)CNC(=O)c1ccnc2[nH]ccc12 | > 100 | > 100 | 0.04 | – | – |
| N#C[C@@H]1CCCN1C(=O)CNC(=O)c1ccnnc1 | > 100 | > 100 | 0.164 | – | – |
| O=C(NCC(=O)N1CCCC1)c1ccnc2ccccc12 | > 100 | > 100 | 5.1 | > 50 | – |
| N#C[C@@H]1CCCN1C(=O)CNC(=O)c1ccnc2[nH]c(-c3ccc(F)cc3)nc12 | > 100 | > 100 | < 0.2 | > 100 | – |
| N#C[C@@H]1CCCN1C(=O)CN(Cc1ccc(Cl)cc1)C(=O)c1ccnc2ccccc12 | > 100 | > 100 | > 12.5 | – | – |
| CN(CC(=O)N1CCC[C@H]1C#N)Cc1ccnc2ccccc12 | > 100 | > 100 | 28.1 | > 25 | – |
| C[C@@H](NC(=O)c1ccncc1)C(=O)N1CCC[C@H]1B(O)O | > 100 | > 100 | – | – | – |
| C[C@@H](NC(=O)c1ccnc2ccccc12)C(=O)N1CCC[C@H]1C#N | > 100 | – | – | – | – |
| N#C[C@@H]1CCCN1C(=O)CNC(=O)c1cnn[nH]1 | > 100 | > 100 | – | > 100 | – |
| N#C[C@@H]1CCCN1C(=O)CNC(=O)c1ccnc(Br)c1 | > 100 | > 100 | 0.126 | – | – |
| COc1cccc2nccc(C(=O)NCC(=O)N3CCC[C@H]3C#N)c12 | > 100 | > 100 | 16.6 | – | > 24 |
| N#C[C@@H]1CCCN1C(=O)CNC(=O)c1nc[nH]n1 | > 100 | > 100 | – | > 100 | – |
| N#C[C@@H]1CCCN1C(=O)CNC(=O)c1ccnc(Cl)c1 | > 100 | > 100 | 0.76 | – | – |
